Experimental data as given in ChEMBL document CHEMBL1124793, “Comparative reactivity of 1-carba-1-dethiacephalosporins with cephalosporins” (J Med Chem, 1990).
Converted amounts (≈) assume the structure as drawn.

Tests used:
[1] = Pseudo-first-order rate constant at pH 10 and 35 degrees Centigrade; format: ADME
Summary of the method: (§1)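 Parent β-lactam loss followed by HPLC, starting at 3.9 × 10^-4–1 × 10^-3 M, at 35 °C and μ = 0.5. pH was held at 10 by a pH-stat adding NaOH. Pseudo-first-order rate constants were derived, with half-lives from these rates. Some runs were done at pH 11, and the constant was taken as 1/10 of the observed value, assuming proportionality to [OH].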

[2] = Half-life is evaluated; format: ADME; summary of the method: as §1
Streptococcus pyogenes = assay: In vitro inhibitory activity against Streptococcus pyogenes Park; format: functional
Summary of the method: (§2)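 Agar dilution: compounds were diluted in 0.1 M phosphate buffer, pH 7.0, and mixed at 50 °C into Mueller–Hinton agar with 1% Bacto-Supplement C. Fresh overnight cultures were diluted to about 1 × 10^4 cells/μL and spotted at 1 μL. Plates were incubated overnight at 35 °C in ambient air. MIC (μg/mL) was the lowest concentration preventing visible growth.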

Klebsiella pneumoniae = assay: In vitro inhibitory activity against Klebsiella X26; format: functional; summary of the method: as §2
Escherichia coli [3] = assay: Inhibitory activity against Escherichia coli EC14; format: functional; summary of the method: as §2
Haemophilus influenzae = assay: In vitro inhibitory activity against Haemophilus influenza C.L; format: functional; summary of the method: as §2
Enterobacter cloacae = assay: In vitro inhibitory activity against Enterobacter cloacae EB5; format: functional; summary of the method: as §2
Providencia rettgeri = assay: In vitro inhibitory activity against Proteus rettgeri C24; format: functional; summary of the method: as §2
Pseudomonas aeruginosa [4] = assay: In vitro inhibitory activity against Pseudomonas aeruginosa X258; format: functional; summary of the method: as §2
Staphylococcus aureus = assay: In vitro inhibitory activity against Staphylococcus aureus X1.1; format: functional; summary of the method: as §2
[5] = Pseudo-first-order rate constant at pH 10, micro=0.5, 35 degrees Centigrade; format: ADME; summary of the method: as §1
Escherichia coli [6] = assay: In vitro inhibitory activity against Escherichia coli EC14; format: functional; summary of the method: as §2
Pseudomonas aeruginosa [7] = assay: In vitro in vitro inhibitory activity against Pseudomonas aeruginosa X258; format: functional; summary of the method: as §2

| SMILES | K [1] | half-life [2] | MIC (Streptococcus pyogenes) | MIC (Klebsiella pneumoniae) | MIC (Escherichia coli [3]) | MIC (Haemophilus influenzae) | MIC (Enterobacter cloacae) | MIC (Providencia rettgeri) | MIC (Pseudomonas aeruginosa [4]) | MIC (Staphylococcus aureus) | K [5] | MIC (Escherichia coli [6]) | MIC (Pseudomonas aeruginosa [7]) |
| --- | --- | --- | --- | --- | --- | --- | --- | --- | --- | --- | --- | --- | --- |
| O=C(Cc1cccs1)N[C@@H]1C(=O)N2C(C(=O)O)=C(C(=O)O)CC[C@H]12 | 0.0105 h⁻¹ | 66 h |  |  |  |  |  |  |  |  |  |  |  |
| CS(=O)(=O)OC1=C(C(=O)O)N2C(=O)[C@@H](NC(=O)COc3ccccc3)[C@H]2SC1 | 1.91 h⁻¹ | 0.363 h | 0.015 µg/mL (≈ 0.035 µM) | 8 µg/mL (≈ 18.7 µM) | 64 µg/mL (≈ 149 µM) | 4 µg/mL (≈ 9.34 µM) | 128 µg/mL (≈ 299 µM) | 128 µg/mL (≈ 299 µM) | 128 µg/mL (≈ 299 µM) | 0.125 µg/mL (≈ 0.292 µM) |  |  |  |
| O=C(COc1ccccc1)N[C@@H]1C(=O)N2C(C(=O)O)=C(Cl)CC[C@H]12 |  | 15.8 h | 0.25 µg/mL (≈ 0.713 µM) | 8 µg/mL (≈ 22.8 µM) |  | 4 µg/mL (≈ 11.4 µM) | 128 µg/mL (≈ 365 µM) | 128 µg/mL (≈ 365 µM) | 128 µg/mL (≈ 365 µM) | 1 µg/mL (≈ 2.85 µM) | 0.0438 h⁻¹ | 8 µg/mL (≈ 22.8 µM) |  |
| CO/N=C(\C(=O)N[C@@H]1C(=O)N2C(C(=O)[O-])=C(C[n+]3ccccc3)CS[C@H]12)c1csc(N)n1 | 1.85 h⁻¹ | 0.375 h | 0.03 µg/mL (≈ 0.0632 µM) | 0.03 µg/mL (≈ 0.0632 µM) |  | 0.06 µg/mL (≈ 0.126 µM) | 0.06 µg/mL (≈ 0.126 µM) | 0.03 µg/mL (≈ 0.0632 µM) | 2 µg/mL (≈ 4.21 µM) | 1 µg/mL (≈ 2.11 µM) |  | 0.03 µg/mL (≈ 0.0632 µM) |  |
| O=C(Cc1cccs1)N[C@@H]1C(=O)N2C(C(=O)O)=C(C(=O)O)CS[C@H]12 | 0.34 h⁻¹ | 2.04 h |  |  |  |  |  |  |  |  |  |  |  |
| O=C(COc1ccccc1)N[C@@H]1C(=O)N2C(C(=O)O)=C(Cl)CS[C@H]12 | 0.895 h⁻¹ | 0.774 h | 0.25 µg/mL (≈ 0.678 µM) | 8 µg/mL (≈ 21.7 µM) |  | 2 µg/mL (≈ 5.42 µM) | 128 µg/mL (≈ 347 µM) | 128 µg/mL (≈ 347 µM) | 128 µg/mL (≈ 347 µM) | 0.25 µg/mL (≈ 0.678 µM) |  | 64 µg/mL (≈ 174 µM) |  |
| COC(=O)C1=C(C(=O)O)N2C(=O)[C@@H](NC(=O)Cc3cccs3)[C@H]2CC1 |  | 0.867 h |  | 0.25 µg/mL (≈ 0.686 µM) |  | 1 µg/mL (≈ 2.74 µM) | 128 µg/mL (≈ 351 µM) | 8 µg/mL (≈ 22 µM) | 128 µg/mL (≈ 351 µM) | 0.25 µg/mL (≈ 0.686 µM) | 0.799 h⁻¹ | 1 µg/mL (≈ 2.74 µM) |  |
| CC1=C(C(=O)O)N2C(=O)[C@@H](NC(=O)COc3ccccc3)[C@H]2CC1 |  | 433 h | 1 µg/mL (≈ 3.03 µM) | 32 µg/mL (≈ 96.9 µM) |  | 32 µg/mL (≈ 96.9 µM) | 128 µg/mL (≈ 387 µM) | 128 µg/mL (≈ 387 µM) | 128 µg/mL (≈ 387 µM) | 4 µg/mL (≈ 12.1 µM) | 0.0016 h⁻¹ | 128 µg/mL (≈ 387 µM) |  |
| CC1=C(C(=O)O)N2C(=O)[C@@H](NC(=O)COc3ccccc3)[C@H]2SC1 | 0.0793 h⁻¹ | 8.74 h | 1 µg/mL (≈ 2.87 µM) | 64 µg/mL (≈ 184 µM) |  | 16 µg/mL (≈ 45.9 µM) | 128 µg/mL (≈ 367 µM) | 128 µg/mL (≈ 367 µM) | 128 µg/mL (≈ 367 µM) | 4 µg/mL (≈ 11.5 µM) |  | 128 µg/mL (≈ 367 µM) |  |
| CO/N=C(\C(=O)N[C@@H]1C(=O)N2C(C(=O)[O-])=C(C[n+]3ccccc3)CC[C@H]12)c1csc(N)n1 | 0.0628 h⁻¹ | 11 h | 0.015 µg/mL (≈ 0.0329 µM) | 0.03 µg/mL (≈ 0.0657 µM) |  | 0.5 µg/mL (≈ 1.1 µM) | 0.06 µg/mL (≈ 0.131 µM) | 0.06 µg/mL (≈ 0.131 µM) | 2 µg/mL (≈ 4.38 µM) | 4 µg/mL (≈ 8.76 µM) |  | 0.03 µg/mL (≈ 0.0657 µM) |  |
| N[C@@H](C(=O)N[C@@H]1C(=O)N2C(C(=O)O)=C(Cl)CS[C@H]12)c1ccccc1 [CEFACLOR ANHYDROUS] | 0.944 h⁻¹ | 0.734 h | 0.5 µg/mL (≈ 1.36 µM) | 0.25 µg/mL (≈ 0.68 µM) |  | 1 µg/mL (≈ 2.72 µM) | 32 µg/mL (≈ 87 µM) | 128 µg/mL (≈ 348 µM) | 128 µg/mL (≈ 348 µM) | 1 µg/mL (≈ 2.72 µM) |  | 0.25 µg/mL (≈ 0.68 µM) |  |
| CO/N=C(\C(=O)N[C@@H]1C(=O)N2C(C(=O)O)=CCS[C@H]12)c1csc(N)n1 [CEFTIZOXIME] | 0.114 h⁻¹ | 6.08 h | 0.015 µg/mL (≈ 0.0391 µM) | 0.008 µg/mL (≈ 0.0209 µM) |  | 0.015 µg/mL (≈ 0.0391 µM) | 0.06 µg/mL (≈ 0.156 µM) | 0.008 µg/mL (≈ 0.0209 µM) | 32 µg/mL (≈ 83.5 µM) | 4 µg/mL (≈ 10.4 µM) |  | 0.015 µg/mL (≈ 0.0391 µM) |  |

Continued by falling MIC (Klebsiella pneumoniae), values first:

| K [1] | half-life [2] | MIC (Streptococcus pyogenes) | MIC (Klebsiella pneumoniae) | MIC (Escherichia coli [3]) | MIC (Haemophilus influenzae) | MIC (Enterobacter cloacae) | MIC (Providencia rettgeri) | MIC (Pseudomonas aeruginosa [4]) | MIC (Staphylococcus aureus) | K [5] | MIC (Escherichia coli [6]) | MIC (Pseudomonas aeruginosa [7]) | SMILES |
| --- | --- | --- | --- | --- | --- | --- | --- | --- | --- | --- | --- | --- | --- |
| 0.368 h⁻¹ | 1.88 h | 0.12 µg/mL (≈ 0.317 µM) | 32 µg/mL (≈ 84.6 µM) |  | 2 µg/mL (≈ 5.29 µM) | 128 µg/mL (≈ 338 µM) | 128 µg/mL (≈ 338 µM) | 128 µg/mL (≈ 338 µM) | 0.25 µg/mL (≈ 0.661 µM) |  | 128 µg/mL (≈ 338 µM) |  | COCC1=C(C(=O)O)N2C(=O)[C@@H](NC(=O)COc3ccccc3)[C@H]2SC1 |
|  | 46.5 h | 0.25 µg/mL (≈ 0.694 µM) | 8 µg/mL (≈ 22.2 µM) |  | 8 µg/mL (≈ 22.2 µM) | 128 µg/mL (≈ 355 µM) | 128 µg/mL (≈ 355 µM) | 128 µg/mL (≈ 355 µM) | 0.5 µg/mL (≈ 1.39 µM) | 0.0149 h⁻¹ | 32 µg/mL (≈ 88.8 µM) |  | COCC1=C(C(=O)O)N2C(=O)[C@@H](NC(=O)COc3ccccc3)[C@H]2CC1 |
| 0.089 h⁻¹ | 7.79 h | 0.5 µg/mL (≈ 1.22 µM) | 8 µg/mL (≈ 19.5 µM) |  | 8 µg/mL (≈ 19.5 µM) | 128 µg/mL (≈ 312 µM) | 128 µg/mL (≈ 312 µM) | 128 µg/mL (≈ 312 µM) | 0.5 µg/mL (≈ 1.22 µM) |  | 32 µg/mL (≈ 78 µM) |  | CS(=O)(=O)OC1=C(C(=O)O)N2C(=O)[C@@H](NC(=O)COc3ccccc3)[C@H]2CC1 |
| 6.27 h⁻¹ | 0.111 h | 0.03 µg/mL (≈ 0.0784 µM) | 2 µg/mL (≈ 5.23 µM) |  | 2 µg/mL (≈ 5.23 µM) | 128 µg/mL (≈ 335 µM) | 128 µg/mL (≈ 335 µM) |  | 0.5 µg/mL (≈ 1.31 µM) |  | 2 µg/mL (≈ 5.23 µM) | 128 µg/mL (≈ 335 µM) | COC(=O)C1=C(C(=O)O)N2C(=O)[C@@H](NC(=O)Cc3cccs3)[C@H]2SC1 |
| 0.0324 h⁻¹ | 21.4 h | 1 µg/mL (≈ 2.86 µM) | 0.25 µg/mL (≈ 0.715 µM) |  | 0.5 µg/mL (≈ 1.43 µM) | 4 µg/mL (≈ 11.4 µM) | 128 µg/mL (≈ 366 µM) | 128 µg/mL (≈ 366 µM) | 2 µg/mL (≈ 5.72 µM) |  | 0.25 µg/mL (≈ 0.715 µM) |  | N[C@@H](C(=O)N[C@@H]1C(=O)N2C(C(=O)O)=C(Cl)CC[C@H]12)c1ccccc1 [LORACARBEF ANHYDROUS] |
| 0.00565 h⁻¹ | 123 h | 0.015 µg/mL (≈ 0.0411 µM) | 0.008 µg/mL (≈ 0.0219 µM) |  | 0.008 µg/mL (≈ 0.0219 µM) | 0.06 µg/mL (≈ 0.164 µM) | 0.008 µg/mL (≈ 0.0219 µM) | 32 µg/mL (≈ 87.6 µM) | 16 µg/mL (≈ 43.8 µM) |  | 0.008 µg/mL (≈ 0.0219 µM) |  | CO/N=C(\C(=O)N[C@@H]1C(=O)N2C(C(=O)O)=CCC[C@H]12)c1csc(N)n1 |
